According to ChEMBL document CHEMBL4513216, “Probing the Open Global Health Chemical Diversity Library for Multistage-Active Starting Points for Next-Generation Antimalarials” (ACS Infect Dis, 2020):

Assay: Toxicity liver stage against HepG2, at 10uM
Assay type: cell-based
Parameters: test concentration 10 uM, cell line HepG2-A16-CD81EGFP
Details: human, HepG2-A16-CD81EGFP cells; read-out: INHIBITION
In short: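 Uninfected HepG2-A16-CD81EGFP cells, 3 × 10^3 per well, 1536-well, plated on prespotted compound at 10 μM final, parasite-free screening media added to match infected plates; puromycin 10 μM positive, DMSO 0.5% negative; run in parallel with 48 h PbLuc assay at 37 °C, 5% CO2; viability by CellTiter-Glo luminescence, normalized to controls.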

Compound | cytotoxicity at 10 µM [%]
CCn1ccnc1CN1CCCC(CO)(Cc2cccc(OC)c2)C1 (stereo not given) | 3.25
O=c1[nH]cnc2[nH]c(N3CCCCC3)nc12 | 3.03
F[C@@H]1CN(Cc2ccccc2)C[C@@H]1OCc1nc2cnccc2[nH]1 | -0.966
CN1CC[C@H](N(Cc2ccccc2)CC2CC2)C[C@H](O)C1 | -1.47
Cc1ccc(C(=O)N2CC(=O)N(Cc3cccs3)CC(O)C2)cc1 (stereo not given) | -5.46
COc1cn(CC(N)=O)c(CSc2nc(C)cc(C)n2)cc1=O | -30.2
COCC(=O)N1CCC(c2ccc(OC)cc2)C1 (stereo not given) | 1.81
Cc1nc(OCC(=O)N2CCCC2)cc(-n2cccn2)n1 | 3.99
O=C(c1ccnnc1)N1C[C@H]2CCC[C@@H](OCc3cccnc3)[C@@H]2C1 | 5.19
O=C(C1CCOCC1)N1CCO[C@@H]2[C@@H](OCc3ccncc3)CC[C@@H]21 | 8.5
COCC1COCCC12CCN(C(=O)CC1Cc3ccccc3C1)CC2 (stereo not given) | 4.03
COCC1CN(C(=O)C2=CCCC2)Cc2cnn(CC3CC3)c21 (stereo not given) | 9.61
COCC1CC2(CCN(C(=O)c3ccc(F)c(Cl)c3)CC2)CO1 (stereo not given) | -131
CCOC(=O)N1CCN(C(=O)c2sc(-c3ccncc3)nc2C)CC1 | -3.3
Cc1ccc2c(cnn2CCC(=O)NCc2csc(C)n2)c1 | 1.14
COc1cccc(CC(=O)N2CCC(c3ccn4nccc4n3)CC2)c1 | -3.79
Cc1nc(=O)c2ccccc2n1C1=CCN(CC(=O)NC(C)C)CC1 | -7.99
Cc1cc(-c2nccs2)nc(C2CCN(Cc3ccccn3)CC2)n1 | 7.73
COCC(=O)N1CCC(C)(c2cc(O)[nH]n2)CC1 | -6.92
CNC(=O)C1(CCCc2cnccn2)CCN1CCc1ccccc1 (stereo not given) | -1.23
Cc1cc(C(=O)N(C)C)nc(C2(C)CCCN2c2ccccc2)n1 (stereo not given) | 4.89
O=C1NC2(CCN(CC(=O)N3CCOCC3)CC2)Nc2ccc(Br)cc21 | -0.445

Compound | cytotoxicity at 10 µM [%]
CNc1cc(C2CN(C(=O)c3ccccc3)CCO2)nc(C)n1 (stereo not given) | 6.1
CNC(=O)c1c[nH]nc1C1CCCN1c1ncccn1 (stereo not given) | 10
CC(C)n1c(C2CCCN(Cc3ccnn3C)C2)nc2ccccc21 (stereo not given) | -0.0273
O=C(c1cccnc1)N1CCCC(c2cc(C(F)F)n3ncnc3n2)C1 (stereo not given) | 0.745
CC(C)C(C)NC(=O)c1cccn1Cc1cccnc1 (stereo not given) | -44
Cc1ccc(S(=O)(=O)Nc2ccc(-n3ccnc3C)nc2)cc1N(C)C | -3.78
COc1ccc(Br)cc1Cn1nc(C(N)=O)ccc1=O | 8.09
Cn1cc(C2(C)CN(C(=O)COc3ccccc3F)CCO2)cn1 (stereo not given) | 0.814
CSc1c[nH]nc1NS(=O)(=O)c1ccc(C)c(C)c1 | 1.79
CCC(c1ccc(F)cc1F)S(=O)(=O)CCO (stereo not given) | -137
CNC(=O)c1ccc(NC(=O)NC(C)CCc2cccn2C)c(C)c1 (stereo not given) | 3.75
CC(=O)N1CCCN(C(=O)NCC2(c3cccs3)CCCC2)CC1 | 3.23
CC(C)CC(CO)NS(=O)(=O)Cc1ccon1 (stereo not given) | -3.33
Cc1nnc(C2Cc3ccccc3CN2Cc2nc(C3CC3)no2)o1 (stereo not given) | -13.1
Cc1cc(N2CCc3c(ncn3C3CC3)C2)nc(N)n1 | -5.44
Cc1nc(C)c(CCNC(=O)NC2CC(=O)N(C(C)(C)C)C2)s1 (stereo not given) | -1.08
CC(C)(C)NC(=O)C1CSCN1S(=O)(=O)c1ccccc1S(C)(=O)=O (stereo not given) | -4.04
NC(=O)NC(=O)CCN1C(=O)CC(Cc2ccc(F)cc2)C1=O (stereo not given) | -0.327
CCCN(CC(F)F)c1cc(COC)nc2ncnn12 | -3.22
Cn1nnnc1SC1CCN(c2ccccc2Cl)C1=O (stereo not given) | 5.12
N#Cc1ccc(CNc2cnn(CCN3CCOCC3)c2)cc1 | -5.75
CCNC(=O)CCC(=O)NC1(c2cccc(C(F)(F)F)c2)CCC1 | -39.8

Compound | cytotoxicity at 10 µM [%]
COc1cc(-n2cccc2)c(Cl)cc1C(=O)NS(C)(=O)=O | 0.872
CC(NC(=O)N1CCN(c2ncccn2)CC1)c1ccc(C#N)cc1 (stereo not given) | -2.81
CC(C)c1nc(C2CCCN2CCNS(C)(=O)=O)no1 (stereo not given) | 3.33
CC(C1CC1)N(C)C(=O)c1cnc(-c2ccc3c(c2)OCO3)s1 (stereo not given) | -7.06
O=C(Cc1ccccn1)N1C[C@H]2CN(Cc3ccccn3)C[C@H]2C1 | -108
CS(=O)(=O)N1CCOCC2(CCN(c3cnccn3)CC2)C1 | -107
CN(C)C(=O)C1CCC2(CCN(C(=O)Nc3ccccc3)CC2)O1 (stereo not given) | -106
Cc1ccc(C(=O)N2C[C@@H]3COC[C@]3(COc3cccnc3)C2)cn1 | -3.91
CCO[C@H]1CO[C@@]2(CCCN(S(=O)(=O)c3ccccc3)C2)C1 | 4.42
CNCc1cn(CC2CCN(CC(C)(C)CN3CCCC3)CC2)nn1 | -1.58
Cc1cc2ccccc2n1CCC(=O)N1CCCCC1CCO (stereo not given) | 10.4
CC(C)OC(=O)N1CCCCC1CCn1cccn1 (stereo not given) | -1.17
CCN(C)S(=O)(=O)NCC1CCN(Cc2ccccc2C)CC1 | -4.93
COc1cccc([C@@H]2CCN(Cc3[nH]nc(C)c3Cl)C[C@H]2O)c1 | -3.26
CC(C)(O)c1cn(C2CCN(C(=O)CCc3ccncc3)CC2)nn1 | -5.32
CN1CC[C@H]2CN(C(=O)c3ccc4sc5c(c4c3)CCNC5=O)C[C@H]21 | -0.193
CNCc1n[nH]c(=O)n1CC1CCCCC1 | -46.5
O=C(O)c1cccc(CC2CCN(c3ncc(F)cn3)CC2)c1 | -108
COCCN1CC2(CCCN(Cc3cc(=O)c(OC)co3)C2)CCC1=O (stereo not given) | -40
CN1C(=O)c2ccc(C(=O)N(Cc3cnn(C)c3)C3CC3)cc2C1=O | 5.68
O=C(N[C@@H]1CCN(c2nc3ccccc3o2)C[C@H]1O)c1cnccn1 | 3.52
CCc1cccc(OC2CN(C(=O)[C@@H](N)CCSC)C2)c1 | 0.684

Compound | cytotoxicity at 10 µM [%]
CCC(CC)Cn1ncc(N2CCOCC2)cc1=O | -3.46
Cc1ncsc1CCC(=O)NCc1csc(N(C)C)n1 | 1.31
Nc1cc(N2CCCC(COc3ccc(F)cc3)C2)ncn1 (stereo not given) | -0.106
CCC(C(=O)N(C)CCC1=CCN(C)CC1)c1ccccc1 (stereo not given) | -10.9
COc1ccc(CC(=O)N2CC[C@H](CO)[C@H](O)C2)c(OC)c1 | -0.392
N#Cc1cccnc1N1CCCC(CO)(CCOc2ccccc2)C1 (stereo not given) | 3.04
Cc1noc(CN2CC(=O)N(C)c3ccccc3C2=O)n1 | -5.03
COc1ccc(CN2CCCC(Nc3cccc(F)c3)C2)cc1O (stereo not given) | 5.76
CCn1cnnc1C1CCN(C(=O)c2cc(OC)ccc2OC)CC1 | -4.2
CC(C)c1cc(NC(=O)CN2CCCC2Cn2cncn2)on1 (stereo not given) | -4.05
CN(Cc1cccc(F)c1)Cc1nc2c(cnn2C)c(=O)[nH]1 | -2.8
CCOc1ccnc(N2CCN(C(=O)c3ccoc3)CC2)n1 | -6.1
O=C(N1CCCC(n2cncn2)C1)C1(c2cccc(F)c2)CC1 (stereo not given) | -2.91
c1cc2c(cc1CN(Cc1nc(C3CC3)no1)C1CCCC1)OCO2 | -10.6
c1ccc(Cc2nnc(CN3CCCC3Cn3cccn3)o2)cc1 (stereo not given) | -11.7
COc1c(CNCc2ccccc2Cn2ccnc2)c(C)nn1C | -9.2
O=C(NCC1CC1)Nc1ccc(OCC(F)(F)F)nc1 | -2.4
Cc1cc(C(=O)NCC(c2ccsc2)N(C)C)no1 (stereo not given) | -18.3
CN(C)c1cc(CNC(=O)c2cccc(F)c2)ccn1 | -13.5
NC(=O)NC(=O)CN1CCN(c2nccs2)CC1 | -17.9
c1ccc(CN2CCCC(Cn3cncn3)C2)nc1 (stereo not given) | -9.93
Cc1ncsc1C(=O)NCCNc1ncccc1C#N | -21.5

Compound | cytotoxicity at 10 µM [%]
Cc1cccc2[nH]cc(CC(=O)N3CCC(Nc4cccnn4)CC3)c12 | -8.45
CCc1ccc(CNC(=O)N2CCN(Cc3cc(C)no3)CC2)s1 | 1.45
CCc1ncc(CN(C)C(=O)Nc2cccnc2N2CCCC2)s1 | -8.43
Cn1ncc2c(=O)[nH]c(CN3CCCC3Cc3ccccc3)nc21 (stereo not given) | -6.56
CC(C)c1ncncc1C(=O)N1CCCN(Cc2cccs2)CC1 | -7.42
O=C(NCc1cc[nH]n1)NCC(c1ccc(F)cc1)N1CCOCC1 (stereo not given) | -7.77
Cc1nc(-c2ccc(CO)cc2)cc(C2CCNCC2)n1 | 12.3
Cn1ccc(C(=O)N2C[C@@H]3CCN(c4cnccn4)C[C@@H]3C2)n1 | -106
CN1CC(=O)N(c2cccc(F)c2)CC12CCN(Cc1ccsc1)C2 (stereo not given) | 4.93
CC(C)CS(=O)(=O)N1CCC2(CN(c3ccsc3)C(=O)CN2C)C1 (stereo not given) | 6.88
CN(C)C(=O)CO[C@H]1CO[C@@]2(CCN(Cc3ccsc3)C2)C1 | -111
CN(C)C(C)(C)CNCc1cn(C)nc1-c1cccnc1 | 11.8
N#Cc1ccc(C(=O)N2CC[C@H]3[C@@H]2CCC(=O)N3c2cccnc2)cc1 | 1.77
Cc1ccc2c(c1)CN(C(=O)c1ccccc1F)C(CN(C)C)CO2 (stereo not given) | 4.66
CN(C)c1ncc2c(n1)C1(CCN(Cc3ccccc3F)C1)COC2 (stereo not given) | 10.6
O=C([C@@H]1CCO[C@@H]2CCN(Cc3cccs3)C[C@H]21)N1CCCCO1 | 5.77
O=C(NC[C@]12COC[C@H]1CN(Cc1nccs1)C2)c1ccccc1 | -11.8
COCCN1C(=O)CC(c2cccnc2)C12CCN(C(=O)C1CC1)CC2 (stereo not given) | -104
CC(C)c1nn(C)cc1CNCc1ccnc(N(C)C)c1 | -0.431
CC(C)N1CCc2c(CNC(=O)c3nccn3C)cncc2C1 | -106
Cc1ccc2c(n1)N(C)CCN(C(=O)NC(C)C)C2 | -3.38
CC(C)NC(=O)[C@H]1C[C@H]2CN(C(=O)NC(C)C)C[C@@H]1O2 | -105
